Experimental data taken from ChEMBL document CHEMBL4689842, “EUbOPEN Chemogenomics Library wave 1” (2021).

Test system: Fibroblast
Experiment: Multiplex assay against human fibroblast
Format: toxicity, cell-based
Summary of the method: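 At seeding, live cells were stained with Hoechst33342, BioTracker Green Microtubule Cytoskeleton Dye, MitoTracker Red and Annexin V Alexa Fluor 680. After compound addition they were imaged on a CQ1 microscope at 37°C and 5% CO2, and CellPathfinder machine-learning gating sorted them into Hoechst high-intensity objects or normal cells, with normal cells further split into healthy, pyknosed or fragmented nuclei and pyknosed cells into mitotic or apoptotic. Tubulin, mitochondrial-mass and membrane-permeability phenotypes are given as per cents of cells with healthy nuclei.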

[1] = 12 h, 0 µM, compound concentration 0 uM, replicate 1
[2] = 12 h, 0 µM, compound concentration 0 uM, replicate 2
[3] = 12 h, 1 µM, compound concentration 1 uM, replicate 1
[4] = 12 h, 1 µM, compound concentration 1 uM, replicate 2
[5] = 24 h, 0 µM, compound concentration 0 uM, replicate 1
[6] = 24 h, 0 µM, compound concentration 0 uM, replicate 2
[7] = 24 h, 1 µM, compound concentration 1 uM, replicate 1
[8] = 24 h, 1 µM, compound concentration 1 uM, replicate 2
[9] = 12 h, 10 µM, compound concentration 10 uM, replicate 1
[10] = 12 h, 10 µM, compound concentration 10 uM, replicate 2
[11] = 24 h, 10 µM, compound concentration 10 uM, replicate 1
[12] = 24 h, 10 µM, compound concentration 10 uM, replicate 2
[13] = 48 h, 1 µM, compound concentration 1 uM, replicate 1
[14] = 48 h, 1 µM, compound concentration 1 uM, replicate 2
[15] = 48 h, 10 µM, compound concentration 10 uM, replicate 1
[16] = 48 h, 10 µM, compound concentration 10 uM, replicate 2

## CCNc1cc(N[C@H]2CC[C@H](O)CC2)nc(Nc2ccc3c(ccn3Cc3ccccc3)c2)n1
[1]
  Population Apoptotic (%): 55%
  Population Fragmented Nuclei (%): 24%
  Population Healthy Nuclei (%): 52%
  Population Hoechst High Intensity Objects (%): 26%
  Population Membrane Permeable-Phenotype (%): 0%
  Population Mitotic Cells (%): 44%
  Population Normal (%): 73%
  Population Pyknosed Nuclei (%): 22%
  Population Tubulin-Different-Phenotype (%): 38%
  Total Cell Count: 280
[2]
  Population Apoptotic (%): 60%
  Population Fragmented Nuclei (%): 40%
  Population Healthy Nuclei (%): 48%
  Population Hoechst High Intensity Objects (%): 47%
  Population Membrane Permeable-Phenotype (%): 4%
  Population Mitochondria Different-Phenotype (%): 41%
  Population Mitotic Cells (%): 40%
  Population Normal (%): 52%
  Population Pyknosed Nuclei (%): 10%
  Population Tubulin-Different-Phenotype (%): 41%
  Total Cell Count: 94
[3]
  Population Apoptotic (%): 76%
  Population Fragmented Nuclei (%): 45%
  Population Healthy Nuclei (%): 47%
  Population Hoechst High Intensity Objects (%): 20%
  Population Membrane Permeable-Phenotype (%): 2%
  Population Mitochondria Different-Phenotype (%): 11%
  Population Mitotic Cells (%): 23%
  Population Normal (%): 79%
  Population Pyknosed Nuclei (%): 7%
  Population Tubulin-Different-Phenotype (%): 12%
  Total Cell Count: 286
[4]
  Population Apoptotic (%): 66%
  Population Fragmented Nuclei (%): 67%
  Population Healthy Nuclei (%): 29%
  Population Hoechst High Intensity Objects (%): 50%
  Population Membrane Permeable-Phenotype (%): 8%
  Population Mitochondria Different-Phenotype (%): 17%
  Population Mitotic Cells (%): 33%
  Population Normal (%): 49%
  Population Pyknosed Nuclei (%): 3%
  Population Tubulin-Different-Phenotype (%): 34%
  Total Cell Count: 160
[5]
  Population Apoptotic (%): 71%
  Population Fragmented Nuclei (%): 21%
  Population Healthy Nuclei (%): 45%
  Population Hoechst High Intensity Objects (%): 38%
  Population Mitochondria Different-Phenotype (%): 65%
  Population Mitotic Cells (%): 28%
  Population Normal (%): 61%
  Population Pyknosed Nuclei (%): 32%
  Population Tubulin-Different-Phenotype (%): 50%
  Total Cell Count: 257
[6]
  Population Apoptotic (%): 90%
  Population Fragmented Nuclei (%): 60%
  Population Healthy Nuclei (%): 21%
  Population Hoechst High Intensity Objects (%): 40%
  Population Membrane Permeable-Phenotype (%): 0%
  Population Mitochondria Different-Phenotype (%): 83%
  Population Mitotic Cells (%): 10%
  Population Normal (%): 59%
  Population Pyknosed Nuclei (%): 18%
  Population Tubulin-Different-Phenotype (%): 33%
  Total Cell Count: 92
[7]
  Population Apoptotic (%): 76%
  Population Fragmented Nuclei (%): 45%
  Population Healthy Nuclei (%): 44%
  Population Hoechst High Intensity Objects (%): 21%
  Population Membrane Permeable-Phenotype (%): 0%
  Population Mitochondria Different-Phenotype (%): 10%
  Population Mitotic Cells (%): 24%
  Population Normal (%): 78%
  Population Pyknosed Nuclei (%): 10%
  Population Tubulin-Different-Phenotype (%): 10%
  Total Cell Count: 313
[8]
  Population Apoptotic (%): 100%
  Population Fragmented Nuclei (%): 58%
  Population Healthy Nuclei (%): 40%
  Population Hoechst High Intensity Objects (%): 53%
  Population Membrane Permeable-Phenotype (%): 3%
  Population Mitochondria Different-Phenotype (%): 50%
  Population Mitotic Cells (%): 0%
  Population Normal (%): 46%
  Population Pyknosed Nuclei (%): 1%
  Population Tubulin-Different-Phenotype (%): 53%
  Total Cell Count: 152

## O=C(Nc1ccc(-c2ccnc(Nc3ccc(N4CCOCC4)cc3)n2)cc1)[C@@H]1CCCN1
[3]
  Population Apoptotic (%): 58%
  Population Fragmented Nuclei (%): 25%
  Population Healthy Nuclei (%): 41%
  Population Hoechst High Intensity Objects (%): 13%
  Population Membrane Permeable-Phenotype (%): 36%
  Population Mitochondria Different-Phenotype (%): 11%
  Population Mitotic Cells (%): 41%
  Population Normal (%): 87%
  Population Pyknosed Nuclei (%): 33%
  Population Tubulin-Different-Phenotype (%): 47%
  Total Cell Count: 100
[4]
  Population Apoptotic (%): 33%
  Population Fragmented Nuclei (%): 13%
  Population Healthy Nuclei (%): 76%
  Population Hoechst High Intensity Objects (%): 7%
  Population Membrane Permeable-Phenotype (%): 4%
  Population Mitochondria Different-Phenotype (%): 10%
  Population Mitotic Cells (%): 66%
  Population Normal (%): 92%
  Population Pyknosed Nuclei (%): 10%
  Population Tubulin-Different-Phenotype (%): 10%
  Total Cell Count: 65
[9]
  Population Apoptotic (%): 39%
  Population Fragmented Nuclei (%): 35%
  Population Healthy Nuclei (%): 30%
  Population Hoechst High Intensity Objects (%): 13%
  Population Membrane Permeable-Phenotype (%): 28%
  Population Mitochondria Different-Phenotype (%): 25%
  Population Mitotic Cells (%): 60%
  Population Normal (%): 86%
  Population Pyknosed Nuclei (%): 33%
  Population Tubulin-Different-Phenotype (%): 74%
  Total Cell Count: 146
[10]
  Population Apoptotic (%): 77%
  Population Fragmented Nuclei (%): 7%
  Population Healthy Nuclei (%): 77%
  Population Hoechst High Intensity Objects (%): 5%
  Population Membrane Permeable-Phenotype (%): 8%
  Population Mitochondria Different-Phenotype (%): 28%
  Population Mitotic Cells (%): 22%
  Population Normal (%): 94%
  Population Pyknosed Nuclei (%): 14%
  Population Tubulin-Different-Phenotype (%): 44%
  Total Cell Count: 65
[7]
  Population Apoptotic (%): 52%
  Population Fragmented Nuclei (%): 24%
  Population Healthy Nuclei (%): 52%
  Population Hoechst High Intensity Objects (%): 9%
  Population Membrane Permeable-Phenotype (%): 22%
  Population Mitochondria Different-Phenotype (%): 6%
  Population Mitotic Cells (%): 47%
  Population Normal (%): 91%
  Population Pyknosed Nuclei (%): 23%
  Population Tubulin-Different-Phenotype (%): 35%
  Total Cell Count: 100
[8]
  Population Apoptotic (%): 60%
  Population Fragmented Nuclei (%): 7%
  Population Healthy Nuclei (%): 85%
  Population Hoechst High Intensity Objects (%): 6%
  Population Membrane Permeable-Phenotype (%): 3%
  Population Mitochondria Different-Phenotype (%): 19%
  Population Mitotic Cells (%): 40%
  Population Normal (%): 93%
  Population Pyknosed Nuclei (%): 7%
  Population Tubulin-Different-Phenotype (%): 10%
  Total Cell Count: 63
[11]
  Population Apoptotic (%): 57%
  Population Fragmented Nuclei (%): 37%
  Population Healthy Nuclei (%): 48%
  Population Hoechst High Intensity Objects (%): 12%
  Population Membrane Permeable-Phenotype (%): 16%
  Population Mitochondria Different-Phenotype (%): 21%
  Population Mitotic Cells (%): 42%
  Population Normal (%): 87%
  Population Pyknosed Nuclei (%): 13%
  Population Tubulin-Different-Phenotype (%): 74%
  Total Cell Count: 156
[12]
  Population Apoptotic (%): 58%
  Population Fragmented Nuclei (%): 18%
  Population Healthy Nuclei (%): 64%
  Population Hoechst High Intensity Objects (%): 1%
  Population Membrane Permeable-Phenotype (%): 13%
  Population Mitochondria Different-Phenotype (%): 17%
  Population Mitotic Cells (%): 41%
  Population Normal (%): 98%
  Population Pyknosed Nuclei (%): 17%
  Population Tubulin-Different-Phenotype (%): 22%
  Total Cell Count: 72
[13]
  Population Apoptotic (%): 60%
  Population Fragmented Nuclei (%): 29%
  Population Healthy Nuclei (%): 60%
  Population Hoechst High Intensity Objects (%): 9%
  Population Membrane Permeable-Phenotype (%): 26%
  Population Mitochondria Different-Phenotype (%): 4%
  Population Mitotic Cells (%): 40%
  Population Normal (%): 90%
  Population Pyknosed Nuclei (%): 9%
  Population Tubulin-Different-Phenotype (%): 27%
  Total Cell Count: 111
[14]
  Population Apoptotic (%): 50%
  Population Fragmented Nuclei (%): 18%
  Population Healthy Nuclei (%): 76%
  Population Membrane Permeable-Phenotype (%): 18%
  Population Mitotic Cells (%): 50%
  Population Pyknosed Nuclei (%): 4%
  Population Tubulin-Different-Phenotype (%): 30%
  Total Cell Count: 101
[15]
  Population Apoptotic (%): 83%
  Population Fragmented Nuclei (%): 44%
  Population Healthy Nuclei (%): 50%
  Population Hoechst High Intensity Objects (%): 22%
  Population Membrane Permeable-Phenotype (%): 15%
  Population Mitochondria Different-Phenotype (%): 2%
  Population Mitotic Cells (%): 16%
  Population Normal (%): 77%
  Population Pyknosed Nuclei (%): 4%
  Population Tubulin-Different-Phenotype (%): 61%
  Total Cell Count: 179
[16]
  Population Apoptotic (%): 33%
  Population Fragmented Nuclei (%): 32%
  Population Healthy Nuclei (%): 64%
  Population Hoechst High Intensity Objects (%): 6%
  Population Membrane Permeable-Phenotype (%): 20%
  Population Mitochondria Different-Phenotype (%): 3%
  Population Mitotic Cells (%): 66%
  Population Normal (%): 93%
  Population Pyknosed Nuclei (%): 3%
  Population Tubulin-Different-Phenotype (%): 53%
  Total Cell Count: 99
